PfHsp90 set2 – inhibits growth of yeast expressing Plasmodium falciparum Hsp90. inhibition, % at 9.4 µM. AID 504621. actives 0.32% (n = 310,000). S. cerevisiae expressing PfHsp90, BacTiter-Glo ATP, 48 h; yeast lacking PDR1 and PDR3 efflux regulators;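 active means every replicate shows inhibition above about 80%, whatever the replicate mean, limit read from the data; inconclusive means mean inhibition reaches the set limit but some replicate falls short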;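 further: 0% = DMSO neutral controls and 100% = 20 µM radicicol positive controls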
DENV2 CPE – protects cells from dengue virus 2 cytopathic effect | DENV2-infected cells, cytopathic effect rescue, plate reader | CPE inhibition, % at 9.99 µM | actives 1.7% (n = 350,000); in the data active means CPE inhibition above about 20%, passing the limit was not always enough; inconclusive means no clear call, values can overlap the other calls; tested in BHK-21 cells;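 further: 0% = median of neutral control wells and 100% = median of positive control wells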
rRNA inh HTS – inhibitors of bacterial rRNA selective over humanized ribosomes; E. coli WT GFP vs humanized-ribosome RFP mutants, fluorescence, 24 h; hits give low values; DMSO median 0, no signal -100; GFP signal change (wild-type ribosome), % (test concentration not listed); actives 1.6% (n = 350,000); AID 720706;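 active means significant combined selectivity score with lowered wild-type GFP, culture density cut under 30%, mutant RFP and density less affected; inactive means any of these conditions unmet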
S100A4 inh HTS – blocks human S100A4 binding to myosin IIA peptide | P26447 | S100A4/TAMRA-MyoIIA peptide fluorescence polarization | inhibition, % at 10.7 µM | actives 0.14% (n = 360,000);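 active means mean inhibition of at least 70% across replicates, with every replicate also reaching that level; inconclusive means mean inhibition reaches 70% but some replicates fall short; inactive means mean inhibition below 70%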
Target sequence (P26447 whole entry, looked up): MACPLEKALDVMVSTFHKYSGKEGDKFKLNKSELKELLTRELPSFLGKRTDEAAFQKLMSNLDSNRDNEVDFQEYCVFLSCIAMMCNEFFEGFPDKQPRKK
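Test system: S100A4 monomer protein. Medium: HEPES buffer with Ca2+, pH 7.2. Reagent: fluorescent myosin IIA peptide, 5 nM. Compound dosing: single-point compound testing. Timing: 5 min between mix addition and reading. Benchmarks: DMSO neutral and TFP positive wells.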
Cneo AK release – Cryptococcus neoformans lysis via adenylate kinase release; C. neoformans lysis, adenylate kinase release luminescence, 4 h; normalised: neutral wells 0, clomiphene wells 100; lysis activity, % at 15 µM; actives 0.2% (n = 360,000);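 active means mean lysis activity across replicates of at least 80%, whatever share of replicates individually reach that level; inactive means mean lysis activity below 80%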
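Material: C. neoformans cells; Schedule: 4 h static compound exposure, 37 °C, read 1 h post-reagent; Measured by: adenylate kinase release luminescence; Read-out: signal increase indicating cell lysis; Controls: Clomiphene as positive lysis control.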
AF4-AF9 inh – inhibitors of human MLL-AF4/AF9 interaction; P42568; AlphaScreen, biotin-AF4 peptide binding to FLAG-AF9; inhibition, % at 10 µM; actives 0.47% (n = 350,000); AID 651704;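 active means every replicate reaching a set inhibition limit, whatever the replicate mean, cut at about 25% in these data; inconclusive means mean inhibition reaches that limit but some replicates miss it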;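 further: 0% = plate neutral control median and 100% = total signal loss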
Target sequence (P42568 whole entry, looked up): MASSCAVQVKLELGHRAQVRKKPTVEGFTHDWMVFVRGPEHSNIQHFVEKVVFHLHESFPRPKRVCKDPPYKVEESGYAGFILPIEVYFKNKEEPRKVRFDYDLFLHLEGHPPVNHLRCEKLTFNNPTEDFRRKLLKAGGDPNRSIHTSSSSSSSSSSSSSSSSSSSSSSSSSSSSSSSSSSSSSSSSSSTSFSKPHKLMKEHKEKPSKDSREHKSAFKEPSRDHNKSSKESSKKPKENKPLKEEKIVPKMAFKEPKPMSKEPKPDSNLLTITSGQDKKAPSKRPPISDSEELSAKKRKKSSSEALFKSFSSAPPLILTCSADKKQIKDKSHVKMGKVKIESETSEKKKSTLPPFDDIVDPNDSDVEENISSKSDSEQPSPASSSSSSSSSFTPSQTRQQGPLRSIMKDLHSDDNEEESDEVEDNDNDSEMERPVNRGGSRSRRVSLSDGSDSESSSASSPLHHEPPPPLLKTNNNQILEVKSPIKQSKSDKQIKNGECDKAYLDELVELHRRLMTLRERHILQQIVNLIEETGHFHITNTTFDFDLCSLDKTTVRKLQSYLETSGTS
The depositor's hits bear a star; ? = inconclusive; nt = no result given. Sampled rows, rich in hits. Any-hit rate of the full collection: about 3.2%.

SMILES | PfHsp90 set2 | DENV2 CPE | rRNA inh HTS | S100A4 inh HTS | Cneo AK release | AF4-AF9 inh
COc1ccc(-c2ccc3c(c2)[C@H]2[C@H](CCN2C(=O)NC2CCCC2)[C@H](CO)N3C)cc1 | nt | -23.1 | -13.4 | 18.6 | nt | 26.4*
CC(C)(C)c1nn(-c2ccccc2)c2[nH]c(=O)c(C=O)cc12 | 120.3* | 7.1 | 3.4 | -3.8 | -1.5 | -1.9
O=C(Nc1cccc(CNCCc2c[nH]c3ccccc23)c1)c1ccccc1Cl | -39.6 | 3.1 | -3.8 | -1.4 | -1.2 | 34.6*
C[C@H](CO)N1C[C@H](C)[C@@H](CN(C)Cc2ccc(C(=O)O)cc2)Oc2ccc(NC(=O)CCC(F)(F)F)cc2C1=O | nt | 5.7 | 9.3 | 19.8 | -0.3 | -4.3
Cc1noc(C)c1S(=O)(=O)Nc1cccc2c1O[C@H](CN(C)Cc1ccc(C(=O)O)cc1)[C@H](C)CN([C@H](C)CO)C2=O | nt | -8.1 | 9.3 | -1.7 | 3.5 | -4.5
NC(=O)C1CCN(C2=C(NS(=O)(=O)c3ccc(Br)cc3)C(=O)c3ccccc3C2=O)CC1 | 20.4 | 0.6 | -30.9* | -3.4 | 36.9 | 32.3*
COc1ccc2c3c([nH]c2c1)[C@@H](CO)N(C(=O)CN(C)C)CC31CN(Cc2ccccc2)C1 | nt | 39.5* | 1.5 | 16.8 | nt | 14.5
CCNC(=O)/C(C#N)=C/c1c(N(Cc2ccccc2)Cc2ccccc2)nc2ccccn2c1=O | -2.5 | nt | -17.9* | 0.8 | nt | 11.9
CCCC1COC(Cn2cncn2)(c2ccc(C)cc2)O1 (stereo not drawn) | 98.6* | -0.2 | -1.0 | 2.9 | -1.3 | 2.3
Cc1noc(C)c1S(=O)(=O)Nc1ccc2c(c1)CC(=O)N([C@@H](C)CO)C[C@@H](C)[C@@H](CN(C)CC1CCCCC1)O2 | nt | -1.5 | 4.4 | 0.3 | 2.8 | -0.4
Brc1ccc(CSc2nnc(-c3ccco3)o2)cc1 | -2.5 | 1.1 | -22.0* | -2.1 | nt | -1.3
CCC(=O)Nc1ccc2c(c1)C(=O)N(C)C[C@@H](OC)[C@@H](C)CN(C(=O)COC)[C@H](C)CO2 | nt | 21.8* | 1.4 | 3.4 | 2.6 | -2.3
O=C1c2ccccc2C(=O)N1CCCc1nc2ccccc2c(=O)n1CCCn1ccnc1 | nt | nt | nt | nt | -0.5 | nt
O=C(C=Cc1ccccc1)c1cccs1 | 9.2 | 2.1 | -22.2* | 3.7 | nt | 4.2
COCCN1C(=O)CN(S(C)(=O)=O)CC1(C)C(=O)Nc1ccc2c(c1)OCCO2 (stereo not drawn) | nt | 33.2* | nt | 2.0 | nt | nt
CC(=O)N1C(=O)C2(C(C#N)=C(N)Oc3c2c(C)nn3-c2ccccc2)c2ccccc21 (stereo not drawn) | -20.2 | nt | nt | nt | -3.1 | nt
C[C@H](CO)N1C[C@H](C)[C@H](CN(C)Cc2ccc(Cl)c(Cl)c2)OCCCC[C@H](C)Oc2ccc(NC(=O)C3CCCCC3)cc2C1=O | nt | 4.3 | -1.4 | 6.0 | 5.0 | 1.0
O=C(CCN1CCCCCC1)c1ccccc1 | -3.0 | nt | nt | nt | -0.9 | nt
COc1ccc(-c2cn(CC[C@@H]3CC[C@H](NC(=O)CCN4CCCCC4)[C@@H](CO)O3)nn2)cc1 | nt | -5.1 | 2.0 | -0.4 | -9.7 | 5.9
C/C=C/c1ccc(C2[C@@H]3CN(S(=O)(=O)c4cn(C)cn4)C[C@H]2N3)cc1 (stereo partly drawn) | nt | ? | 8.6 | nt | nt | nt
C[C@@H]1CN([C@H](C)CO)C(=O)Cc2cc(NS(=O)(=O)c3ccccc3)ccc2O[C@H]1CN(C)C(=O)Nc1ccccc1 | nt | -1.0 | 2.6 | 0.1 | -1.9 | -3.5
CN(C)CCCNC(=O)C[C@@H]1CC[C@@H]2[C@@H](COc3ccc(NC(=O)c4ccccc4F)cc3C(=O)N2C)O1 | nt | 6.3 | 3.4 | -4.7 | -2.9 | -1.3
CSC(SC)=C(C#N)C(=O)c1ccccc1 | 2.5 | ? | -4.2 | -1.9 | -6.9 | nt
C[C@@H]1CN([C@H](C)CO)C(=O)c2cc(C#CC3CC3)cnc2O[C@H]1CN(C)C(=O)Nc1ccccc1 | nt | 31.3* | 0.5 | 8.1 | 58.6 | -1.8
CCCNC(=O)[C@H]1[C@H](CO)[C@H]2Cn3c(ccc(C4=CCCC4)c3=O)[C@H]2N1C(=O)C1CC1 | nt | -1.9 | 0.8 | 6.0 | 5.6 | -1.6
SMILES | PfHsp90 set2 | DENV2 CPE | rRNA inh HTS | S100A4 inh HTS | Cneo AK release | AF4-AF9 inh
COc1ccc2c3c([nH]c2c1)[C@@H](CO)N(C(C)=O)CC31CN(C(C)=O)C1 | nt | -0.2 | 3.1 | -13.9 | nt | 0.7
C[C@H](CO)N1C[C@H](C)[C@H](CN(C)C(=O)NC2CCCCC2)OCCCC[C@H](C)Oc2ccc(NS(=O)(=O)c3cn(C)cn3)cc2C1=O | nt | nt | -0.1 | 9.9 | 90.3* | -3.4
C[C@H](CO)N1C[C@H](C)[C@H](CN(C)Cc2ccncc2)Oc2ccc(NC(=O)c3ccncc3)cc2CC1=O | nt | 2.5 | 0.9 | 3.0 | -1.2 | -0.9
N#C/C(=C\c1cccs1)C(=O)c1ccccc1Cl | nt | 77.9* | -26.5 | -2.8 | nt | -0.7
C[C@@H]1CN([C@H](C)CO)C(=O)c2cc(NC(=O)Nc3ccc(C(F)(F)F)cc3)ccc2O[C@@H](C)CCCCO[C@H]1CN(C)S(=O)(=O)c1ccc(Cl)cc1 | nt | 14.7 | -7.8 | nt | -5.1 | nt
COc1ccc(S(=O)(=O)Nc2ccc3c(c2)CC(=O)N([C@H](C)CO)C[C@H](C)[C@@H](CN(C)C(=O)Nc2ccc4c(c2)OCO4)O3)cc1 | nt | 26.1* | 2.9 | 8.2 | -1.5 | 2.3
Nc1n[nH]c(C2CC2)c1N=Nc1ccc(Cl)cc1 | nt | -0.2 | -9.3 | 5.5 | 2.3 | 5.3
Cc1ccc(S(=O)(=O)Nc2ccc3c(c2)C(=O)N([C@H](C)CO)C[C@@H](C)[C@H](CN(C)C(=O)NC2CCCCC2)O3)cc1 | nt | 40.8* | -1.3 | 8.9 | -0.4 | -2.4
O=S(=O)(Cc1cc(N2CCOCC2)nc(-c2ccccn2)n1)c1ccccc1 | 25.4 | 32.9* | 10.0 | 0.4 | nt | -0.8
CC(C)NC(=O)N1CCCCN2[C@H](C1)[C@H](c1ccc(C#CC3CC3)cc1)[C@@H]2CO | nt | -10.4 | 3.7 | 0.1 | 0.0 | -0.8
C/C=C/c1ccc([C@H]2[C@H]3CN(C(=O)Nc4ccc(OC)cc4)CC(=O)N3[C@H]2CO)cc1 | nt | ? | 0.6 | 3.7 | nt | 2.0
CN(C)CC#Cc1ccc([C@@H]2[C@H](CO)N3CCCCN(CC4CC4)C[C@@H]23)cc1 | nt | -2.6 | 5.1 | 0.3 | 49.8 | 27.4*
C[C@H]1CCCCO[C@H](CN(C)C(=O)NC2CCCCC2)[C@@H](C)CN([C@@H](C)CO)C(=O)c2cc(NS(=O)(=O)c3ccc(F)cc3)ccc2O1 | nt | 23.9* | -1.1 | 3.4 | 1.8 | 0.9

High-throughput results from PubChem.
